Assay results pooled from the literature.
Each line is one published result; the experiments were not run side by side.
AGTR1: Type-1 angiotensin II receptor (AGTR1, Homo sapiens, UniProt P30556)
MTOR: Serine/threonine-protein kinase mTOR (MTOR, Homo sapiens, UniProt P42345)
Transmembrane protease serine 6: Transmembrane protease serine 6 (Homo sapiens, UniProt Q8IU80)
SRPK3: SRSF protein kinase 3 (SRPK3, Homo sapiens, UniProt Q9UPE1)
NPY1R: Neuropeptide Y receptor type 1 (NPY1R, Homo sapiens, UniProt P25929)

SMILES	target	test	setting	inhibition
C[C@H](C(=O)N[C@H]1COc2ccccc2[C@@H]1S(C)(=O)=O)c1ccc(F)cc1	AGTR1	cell-free assay	10 µM	-6%
C#Cc1n[nH]c2c(-c3cn([C@@H](C)c4ccccc4)c(=O)[nH]c3=O)cc(F)cc12	MTOR	enzyme activity, inhibitor	0.1 µM	6.8%
CC(C)CC(CC(=O)NO)N=[N+]=[N-] (stereo not shown)	Endoplasmic reticulum aminopeptidase 2 (ERAP2, Homo sapiens, UniProt Q6P179)	enzyme activity, inhibitor, fluorescence	300 µM	21%
C[C@@H]1CCCN1CCCCOc1ccc2occc(=O)c2c1	Transmembrane protease serine 6	enzyme activity, inhibitor, fluorescence	10 µM	10%
Cn1cc(-c2cc(F)cc(N3CCn4c(cc5c4CCCC5)C3=O)c2CO)cc(Nc2ccc(N3CCN(C4COC4)CC3)cn2)c1=O	SRPK3	enzyme activity, inhibitor	0.1 µM	15%
CC(C)C[C@H](NC(=O)[C@H](Cc1ccccc1)NC(=O)c1cnccn1)B(O)O	Neutrophil elastase (ELANE, Homo sapiens, UniProt P08246)	enzyme activity, inhibitor	33 µM	36.1%
CCCCCCCCCCCC(=O)OC[C@@H](COP(=O)(O)OCCNC(=O)c1ccc(Cn2c(=O)[nH]c3c(N)nc(OCCOC)nc32)cc1)OC(=O)CCCCCCCCCCC	NPY1R	ligand displacement, radioligand	10 µM	11%
O=c1ccoc2ccc(OCCCCN3CCCCC3)cc12	Transmembrane protease serine 6	enzyme activity, inhibitor, fluorescence	10 µM	12%
COCc1c(-c2cc3cc(C)cc(OC)c3s2)c2c(N)ncnn2c1CN1CCNC(=O)C1	AGTR1	ligand displacement, radioligand	10 µM	9%
Clc1ccc2c(C3CCN(CCc4c[nH]c5ccccc45)CC3)c[nH]c2c1	Neuronal acetylcholine receptor; alpha4/beta2 (Homo sapiens, UniProt P17787+P43681)	ligand displacement, radioligand	10 µM	3%
COc1ccc(S(=O)(=O)N2CCCCC2)cc1C	AGTR1	ligand displacement, radioligand	10 µM	< 30%
c1ccc(C(NCCNC(c2ccccc2)c2ccccc2)c2ccccc2)cc1	AGTR1	cell-free assay	10 µM	40%
Cn1cc(-c2cccc(N3CCc4c(sc5c4CC(C)(C)C5)C3=O)c2CO)cc(Nc2ccncn2)c1=O	SRPK3	enzyme activity, inhibitor	1 µM	9%
COCCN(CCOC)C(=O)[C@@]12C[C@@H]1[C@@H](n1cnc3c(NC(C4CC4)C4CC4)nc(Cl)nc31)[C@H](O)[C@@H]2O	Adenosine receptor A3 (ADORA3, Homo sapiens, UniProt P0DMS8)	ligand displacement, radioligand	10 µM	30%
CN(CCN1CCC(OC(=O)Nc2ccccc2-c2ccccc2)CC1)C(=O)c1ccc(CN2CCC(C(N)=O)CC2)cc1	AGTR1	ligand displacement, radioligand	1 µM	3%
CN1CCN(CCCCOc2ccc3occc(=O)c3c2)CC1	Transmembrane protease serine 6	enzyme activity, inhibitor, fluorescence	10 µM	11%
C#Cc1n[nH]c2c(-c3cn(C(C)c4ccccn4)c(=O)[nH]c3=O)cc(F)cc12 (stereo not shown)	MTOR	enzyme activity, inhibitor	1 µM	-1.6%
O=C(Nc1cccnn1)N1CCN([C@@H]2CCOc3cc(C(F)(F)F)ccc32)CC1	Vasopressin V2 receptor (AVPR2, Homo sapiens, UniProt P30518)	cell-free assay	20 µM	-4%
CCN(CC)CCCC[C@H](NC(=O)[C@H](CC(C)C)NC(=O)[C@H](C)NC(=O)[C@H](Cc1ccccc1)NC(=O)c1ccc(C(C)(C)C)cc1)C(=O)N[C@@H](CO)C(=O)OC	NPY1R	ligand displacement, radioligand	10 µM	-20%
